# Source: PubChem
# MT stabilize HCS – microtubule stabilizers in HeLa cells, primary screen, imaging, high-content imaging. AID 2205, 2009. actives 0.83% (n = 200,000). % tubulin-high responders, % at 10 µM. HeLa tubulin immunostaining HCS, 24 h; share of cells brighter than vehicle mean+2SD;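 active means plate Z-score above 3 for both tubulin-high and condensed-nucleus cell shares, with cell loss under 80%, at 10 µM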;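 further: anti alpha tubulin signal scored within the nucleus-defined area of each cell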
# L major viab – Leishmania major promastigote growth inhibition, primary screen; Leishmania major promastigotes, resazurin fluorescence viability; inhibition, % at 10 µM; AID 1063, 2008; actives 9% (n = 200,000); in the data active means inhibition above about 50%;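 further: promastigotes grown with compound for 44 hours at 28 °C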
# HSV augment – enhancers of HSV replication in host cells, fold increase, host cell viability. HSV replication augmentation in cells. maximum fold increase. actives 0.005% (n = 220,000). AID 1956, 2009; in the data active means maximum fold increase above about 1.5; inconclusive means no clear call, values can overlap the other calls; tested in PC3 cells
# b-catenin transl – modulators of beta-catenin nuclear translocation, primary screen, imaging, HeLa cells, immunofluorescence, high-content | actives 0.3% (n = 190,000) | nuclear translocation activity, % at 5 µM;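 active means nuclear translocation activity above 50% at 5 µM, with a well cell count of 50 or more; inconclusive means wells under 50 cells across six images, flagged as toxic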;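 further: per-cell ratio of nuclear to cytoplasmic median beta-catenin stain intensity; plate controls were DMSO negative control for no effect and GSK-3 inhibitor IX positive control for full effect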
#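 Assay system: human HeLa cells, native beta-catenin; doses: 5 µM primary, 0.02–20 µM confirmation; incubation: compound treatment 24 h, 37°C, 5% CO2; technique: fluorescence imaging of beta-catenin antibody stain plus DAPI; measure: % activation, nuclear-to-cytoplasmic median beta-catenin signal ratio per cell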
# Dynein transport – inhibitors of GR-EGFP nuclear translocation, primary screen, dynein cargo transport inhibitor project, imaging, high-content, 3617.4 mouse cells | test concentration mostly 20 µM; stimulated with dexamethasone, 1 µM; active compounds read low | z-score, hits read low | actives 0.47% (n = 220,000);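 active means plate z-score of nuclear minus cytoplasmic receptor signal below a set negative limit, without overly bright fluorescence or cell loss, cut at about -3.5 in these data, passing the limit was not always enough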;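 further: z-score of nuclear minus cytoplasmic ring GR-EGFP intensity difference per well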
#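 Buffer or medium: Induction medium lacking tetracycline, stripped serum | Also added: Dexamethasone agonist, 1.0 µM final, for 30 min | Timing: 48 h induction, 1 h compound, 30 min dex at 37 °C | Detection: Formaldehyde fixation, Hoechst nuclear stain, 10x automated fluorescence imaging | Measure: Nuclear versus cytoplasmic GR-EGFP signal, averaged per well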
# The depositor's hits bear a star; i = inactive; ? = inconclusive; . = not tested or not shown. Hits are enriched below; roughly 8.9% of the tested compounds scored in any of these assays.
SMILES,MT stabilize HCS,L major viab,HSV augment,b-catenin transl,Dynein transport
Cc1ccc(-c2cc(C(=O)OCC(=O)N(C)C3CCS(=O)(=O)C3)c3ccccc3n2)o1 (centres undefined),4,5,i,6,-3.4
CCN(CC)S(=O)(=O)c1ccc(C(=O)OCC(=O)NCCN2C(=O)CSC2=O)cc1,2,-8,i,-6,-0.51
Cc1cc(C)c2cc(CN(CCCN(C)C)C(=S)NCc3ccccc3)c(=O)[nH]c2c1,4,100*,i,0,2.8
Cc1ccc(-c2nc3ccc(C(=O)O)cc3nc2-c2ccc(C)cc2)cc1,2,-3,i,-2,-0.69
Cc1ccccc1C(=O)NC1CCN(Cc2ccccc2)CC1,3,85*,i,0,-0.62
Cc1cccc(C2CC(c3ccc(F)cc3)Nc3nc(N)nn32)c1 (centres undefined),2,93*,i,0,-0.41
O=C(OCC(=O)N1CCN(S(=O)(=O)c2ccccc2)CC1)c1ccc([N+](=O)[O-])o1,7,95*,i,-5,-0.91
O=C(O)c1ccc2c(c1)C(=O)N(c1ccccc1-c1ccccc1)C2=O,7,-6,i,1,-0.016
N#CC(c1ccccn1)c1ncc(C(F)(F)F)cc1Cl (centres undefined),3,-1,i,6,0.28
COc1cc2c(cc1OC)-c1c(OC)c(OC)cc3ccnc(c13)C2=O,4,63*,.,.,2
FC(F)(F)c1nc(-c2cccs2)ncc1-c1nnnn1-c1ccc(Cl)cc1,1,2,i,.,-0.61
N#CCC1c2ccccc2CCN1C(=O)Nc1cccc(Cl)c1 (centres undefined),3,63*,i,-2,-0.057
COC(=O)C1=CN(C(C)C)C=C(C(=O)OC)C1c1cc2c(cc1Br)OCO2,2,100*,i,-1,-0.25
Cc1ccc(C(C(=O)NC2CCCC2)N(Cc2ccco2)C(=O)CCC(=O)Nc2cc(C)on2)cc1 (centres undefined),1,82*,i,0,0.033
O=C(CN1CCN(Cc2ccc3c(c2)OCO3)CC1)c1c[nH]c2ccccc12,4,86*,i,-1,-1.1
CC(C)C(=O)NC(=S)NCC(=O)c1ccccc1,1,-3,.,1,-0.15
CCN(CC)S(=O)(=O)c1cc(-c2nn(C)c(=O)c3ccccc23)ccc1C,0,87*,i,-2,0.099
CCCOc1ccc(/C=C2\SC(=S)N(CC3CCCO3)C2=O)cc1 (centres undefined),5,66*,i,1,0.72
Cc1ccc2c(c1)-c1c(ssc1=S)C(C)(C)N2C(=O)CSC1=NCCS1,3,87*,i,3,-0.53
CCOC(=O)c1c(C)n(-c2ccc(OC)cc2)c2ccc(O)c(CN(C)C)c12,.,.,i,1,1.1
Cc1cc(C)cc(N(CCC(=O)Nc2nnc(C3CC3)s2)S(=O)(=O)c2ccc(Cl)cc2)c1,19*,82*,i,-2,-0.21
Cc1ccccc1OCC(O)CN1CCN(CC(O)COc2ccccc2C)CC1 (centres undefined),3,63*,i,1,0.22
COC(=O)c1cc(=O)n(Cc2cccs2)c(=Nc2ccc(F)cc2)s1,5,98*,i,-2,-1.6
CC1=C(C#N)C(c2ccc(O)cc2)C2=C(CC(C)(C)CC2=O)N1 (centres undefined),3,-6,i,5,0.078
CC1CSc2n(-c3cccc(C(F)(F)F)c3)cc(-c3ccccc3)[n+]21 (centres undefined),5,87*,i,-2,0.41
SMILES,MT stabilize HCS,L major viab,HSV augment,b-catenin transl,Dynein transport
O/N=C/c1cc(Br)ccc1OCc1ccccc1F,4,100*,i,.,-0.32
CCCCOc1ccc(C(=O)NNC(=S)NC(=O)CC)cc1,1,93*,i,3,0.4
CCCCCCCCCn1c2c(c(=N)c3c1CCC3)CCCC2,26*,100*,i,7,1.8
O=C(c1ccccn1)C1CCCN(Cc2nc(Cc3cccc(F)c3)no2)C1 (centres undefined),.,.,i,-2,-0.37
COc1cccc2c(=O)c(SC(F)(F)C(F)C(F)(F)F)c(C)[nH]c12 (centres undefined),8,29,i,-6,0.091
C=CCC(=O)OCC(=O)Nc1ccc(Oc2ccccc2)cc1,3,97*,.,-4,-0.56
COc1cccc(-n2nnc3c(=O)n(CC(=O)N4CCC(C)CC4)cnc32)c1,4,3,i,1,-0.15
C/C(=N\NC(=O)COc1ccccc1-c1ccccc1)c1cccnc1,6,25,i,1,0.047
CCOC(=O)C1(Cc2ccccc2)CCCN(CCO)C1 (centres undefined),1,-8,i,-1,-0.83
CCOC(=O)Cn1c(CN2CC(C)OC(C)C2)nc2c1c(=O)n(C)c(=O)n2C (centres undefined),2,-7,i,-1,-1.6
COc1cc(CNC2CCCC2)cc(Cl)c1OCc1ccc(F)cc1,2,101*,i,5,-0.78
CCOC(=O)N1N=C(c2ccccc2)CC1(O)C(C)(F)F (centres undefined),6,-11,i,2,-1.2
CC1CCCN(c2nc3nonc3nc2Nc2ccccc2F)C1 (centres undefined),2,0,i,0,2.1
N#CC1=C2SCC(O)(c3ccccc3)N2C(=O)CC1c1ccccc1F (centres undefined),47*,99*,i,.,1.4
CC1(C)Cc2c(C#N)c(N3CCN(C(=O)c4ccccc4)CC3)nc(Cc3ccccc3)c2CO1,1,71*,i,-6,0.37
CN(C)/C=C1\C(=O)ON=C1c1ccccc1,3,0,.,-7,-0.19
COc1ccccc1/C=N/NC(=O)c1ccccc1NS(=O)(=O)c1ccc(C)cc1,3,-6,i,0,-0.47
Cn1cc(S(=O)(=O)Nc2ccc(OC(F)(F)F)cc2)c(=O)n(C)c1=O,.,.,i,-1,-0.89
OCCC1CN(Cc2ccc3c(c2)CCO3)CCN1Cc1ccc(F)cc1 (centres undefined),3,75*,i,0,-0.18
CNc1ccc(C(=O)c2ccccc2C(=O)O)cc1[N+](=O)[O-],2,4,i,-3,1.4
Cc1noc(C)c1S(=O)(=O)Nc1ccccc1OC(F)(F)F,.,.,i,-1,0.43
c1ccc2c(CNCCN3CCOCC3)cccc2c1,1,4,i,-2,-0.13
CCOc1ccccc1N1CCN(C(=O)C2c3ccccc3Oc3ccccc32)CC1,40*,41,i,60*,2
COc1cc(NS(=O)(=O)c2ccc(NC(C)=O)cc2)ncn1,1,-5,i,.,-0.27
O=C(C1=C[C@H](c2ccc3c(c2)OCO3)C[C@H](OCc2ccc(CO)cc2)O1)N1CCCCCCC1,4,61*,.,-1,2.1
Cc1cccc(NC(=S)NC2CC3CCC(C2)N3Cc2ccco2)c1 (centres undefined),3,79*,i,2,-0.97
Cc1ccccc1NC(=S)N(C)Cc1cn(C)c2ccccc12,5,63*,i,0,-0.92
